Measurements published in ChEMBL document CHEMBL3046615, “Isolation of nematicidal compounds from Tagetes patula L. yellow flowers: structure-activity relationship studies against cyst nematode Heterodera zeae infective stage larvae” (2011).
Active and inactive are the calls of the source. The rule behind the calls is not given here.

How the values were obtained:
[1] = system: Heterodera zeae; experiment: Nematicidal activity against Heterodera zeae infective stage larvae assessed as nematode mortality at 0.5% under light conditions measured 72 hr post dose by stereoscopic microscopy; type: functional
Summary of the method: (§1)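 Freshly hatched H. zeae second-stage juveniles, 100 per Petri plate, three replicates. Samples in MeOH, DMSO or water were tested in glass cavity blocks; petroleum ether samples were dried onto the block and larvae transferred on agar pieces. Percentages are dilutions of 30 mg/mL stocks (extracts/fractions) or 1 mg/mL stocks (pure compounds). Incubated at 28 ± 2 °C in light or dark box; mortality averaged over three replicates.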

[2] = system: Heterodera zeae; experiment: Nematicidal activity against Heterodera zeae infective stage larvae assessed as nematode mortality at 0.5% under light conditions measured 48 hr post dose by stereoscopic microscopy; type: functional; summary of the method: as §1
[3] = system: Heterodera zeae; experiment: Nematicidal activity against Heterodera zeae infective stage larvae assessed as nematode mortality at 1% under dark conditions measured 24 hr post dose by stereoscopic microscopy; type: functional; summary of the method: as §1
[4] = system: Heterodera zeae; experiment: Nematicidal activity against Heterodera zeae infective stage larvae assessed as nematode mortality at 0.125% under light conditions measured 48 hr post dose by stereoscopic microscopy; type: functional; summary of the method: as §1
[5] = system: Heterodera zeae; experiment: Nematicidal activity against Heterodera zeae infective stage larvae assessed as nematode mortality at 0.25% under light conditions measured 48 hr post dose by stereoscopic microscopy; type: functional; summary of the method: as §1
[6] = system: Heterodera zeae; experiment: Nematicidal activity against Heterodera zeae infective stage larvae assessed as nematode mortality at 0.125% under light conditions measured 24 hr post dose by stereoscopic microscopy; type: functional; summary of the method: as §1
[7] = system: Heterodera zeae; experiment: Nematicidal activity against Heterodera zeae infective stage larvae assessed as nematode mortality at 0.25% under light conditions measured 24 hr post dose by stereoscopic microscopy; type: functional; summary of the method: as §1
[8] = system: Heterodera zeae; experiment: Nematicidal activity against Heterodera zeae infective stage larvae assessed as nematode mortality at 0.5% under light conditions measured 24 hr post dose by stereoscopic microscopy; type: functional; summary of the method: as §1
[9] = system: Heterodera zeae; experiment: Nematicidal activity against Heterodera zeae infective stage larvae assessed as nematode mortality at 1% under light conditions measured 24 hr post dose by stereoscopic microscopy; type: functional; summary of the method: as §1
[10] = system: Heterodera zeae; experiment: Nematicidal activity against Heterodera zeae infective stage larvae assessed as nematode mortality at 0.125% under dark conditions measured 5 to 60 min post dose by stereoscopic microscopy; type: functional, organism-based
Summary of the method: (§2)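 H. zeae freshly hatched second-stage juveniles, 100 per plate, three replicates, at 28 ± 2 °C under light or in a dark box. Dilutions are % of a stock: 30 mg/mL for extracts/fractions, 1 mg/mL for pure compounds. Methanol-, DMSO- or water-soluble samples were tested in glass cavity blocks. Petroleum ether-soluble samples were air-dried in the block and covered with agar pieces bearing cultured larvae. Mortality was followed over 5–60 min; each value is the mean of three experiments.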

[11] = system: Heterodera zeae; experiment: Nematicidal activity against Heterodera zeae infective stage larvae assessed as nematode mortality at 0.25% under dark conditions measured 5 to 60 min post dose by stereoscopic microscopy; type: functional, organism-based; summary of the method: as §2
[12] = system: Heterodera zeae; experiment: Nematicidal activity against Heterodera zeae infective stage larvae assessed as nematode mortality at 0.5% under dark conditions measured 5 to 60 min post dose by stereoscopic microscopy; type: functional, organism-based; summary of the method: as §2
[13] = system: Heterodera zeae; experiment: Nematicidal activity against Heterodera zeae infective stage larvae assessed as nematode mortality at 1% under dark conditions measured 5 to 60 min post dose by stereoscopic microscopy; type: functional, organism-based; summary of the method: as §2
[14] = system: Heterodera zeae; experiment: Nematicidal activity against Heterodera zeae infective stage larvae assessed as nematode mortality at 2% under dark conditions measured 5 to 60 min post dose by stereoscopic microscopy; type: functional, organism-based; summary of the method: as §2
[15] = system: Heterodera zeae; experiment: Nematicidal activity against Heterodera zeae infective stage larvae assessed as nematode mortality at 5% under dark conditions measured 5 to 60 min post dose by stereoscopic microscopy; type: functional, organism-based; summary of the method: as §2
[16] = system: Heterodera zeae; experiment: Nematicidal activity against Heterodera zeae infective stage larvae assessed as nematode mortality at 0.125% under light conditions measured 5 to 60 min post dose by stereoscopic microscopy; type: functional, organism-based; summary of the method: as §2
[17] = system: Heterodera zeae; experiment: Nematicidal activity against Heterodera zeae infective stage larvae assessed as nematode mortality at 0.25% under light conditions measured 5 to 60 min post dose by stereoscopic microscopy; type: functional, organism-based; summary of the method: as §2
[18] = system: Heterodera zeae; experiment: Nematicidal activity against Heterodera zeae infective stage larvae assessed as nematode mortality at 0.5% under light conditions measured 5 to 60 min post dose by stereoscopic microscopy; type: functional, organism-based; summary of the method: as §2
[19] = system: Heterodera zeae; experiment: Nematicidal activity against Heterodera zeae infective stage larvae assessed as nematode mortality at 1% under light conditions measured 5 to 60 min post dose by stereoscopic microscopy; type: functional, organism-based; summary of the method: as §2
[20] = system: Heterodera zeae; experiment: Nematicidal activity against Heterodera zeae infective stage larvae assessed as nematode mortality at 2% under light conditions measured 5 to 60 min post dose by stereoscopic microscopy; type: functional, organism-based; summary of the method: as §2
[21] = system: Heterodera zeae; experiment: Nematicidal activity against Heterodera zeae infective stage larvae assessed as nematode mortality at 5% under light conditions measured 5 to 60 min post dose by stereoscopic microscopy; type: functional, organism-based; summary of the method: as §2
[22] = system: Heterodera zeae; experiment: Nematicidal activity against Heterodera zeae infective stage larvae assessed as nematode mortality at 0.125% under dark conditions measured 48 hr post dose by stereoscopic microscopy; type: functional; summary of the method: as §1
[23] = system: Heterodera zeae; experiment: Nematicidal activity against Heterodera zeae infective stage larvae assessed as nematode mortality at 0.25% under dark conditions measured 48 hr post dose by stereoscopic microscopy; type: functional; summary of the method: as §1
[24] = system: Heterodera zeae; experiment: Nematicidal activity against Heterodera zeae infective stage larvae assessed as nematode mortality at 0.125% under dark conditions measured 24 hr post dose by stereoscopic microscopy; type: functional; summary of the method: as §1
[25] = system: Heterodera zeae; experiment: Nematicidal activity against Heterodera zeae infective stage larvae assessed as nematode mortality at 0.25% under dark conditions measured 24 hr post dose by stereoscopic microscopy; type: functional; summary of the method: as §1
[26] = system: Heterodera zeae; experiment: Nematicidal activity against Heterodera zeae infective stage larvae assessed as nematode mortality at 0.5% under dark conditions measured 24 hr post dose by stereoscopic microscopy; type: functional; summary of the method: as §1
[27] = system: Heterodera zeae; experiment: Nematicidal activity against Heterodera zeae infective stage larvae assessed as nematode mortality at 1% under dark conditions measured 72 hr post dose by stereoscopic microscopy; type: functional; summary of the method: as §1
[28] = system: Heterodera zeae; experiment: Nematicidal activity against Heterodera zeae infective stage larvae assessed as nematode mortality at 1% under dark conditions measured 48 hr post dose by stereoscopic microscopy; type: functional; summary of the method: as §1
[29] = system: Heterodera zeae; experiment: Nematicidal activity against Heterodera zeae infective stage larvae assessed as nematode mortality at 1% under light conditions measured 72 hr post dose by stereoscopic microscopy; type: functional; summary of the method: as §1
[30] = system: Heterodera zeae; experiment: Nematicidal activity against Heterodera zeae infective stage larvae assessed as nematode mortality at 1% under light conditions measured 48 hr post dose by stereoscopic microscopy; type: functional; summary of the method: as §1
[31] = system: Heterodera zeae; experiment: Nematicidal activity against Heterodera zeae infective stage larvae assessed as nematode mortality at 0.125% under dark conditions measured 72 hr post dose by stereoscopic microscopy; type: functional; summary of the method: as §1
[32] = system: Heterodera zeae; experiment: Nematicidal activity against Heterodera zeae infective stage larvae assessed as nematode mortality at 0.25% under dark conditions measured 72 hr post dose by stereoscopic microscopy; type: functional; summary of the method: as §1
[33] = system: Heterodera zeae; experiment: Nematicidal activity against Heterodera zeae infective stage larvae assessed as nematode mortality at 0.5% under dark conditions measured 72 hr post dose by stereoscopic microscopy; type: functional; summary of the method: as §1
[34] = system: Heterodera zeae; experiment: Nematicidal activity against Heterodera zeae infective stage larvae assessed as nematode mortality at 0.5% under dark conditions measured 48 hr post dose by stereoscopic microscopy; type: functional; summary of the method: as §1
[35] = system: Heterodera zeae; experiment: Nematicidal activity against Heterodera zeae infective stage larvae assessed as nematode mortality at 0.125% under light conditions measured 72 hr post dose by stereoscopic microscopy; type: functional; summary of the method: as §1
[36] = system: Heterodera zeae; experiment: Nematicidal activity against Heterodera zeae infective stage larvae assessed as nematode mortality at 0.25% under light conditions measured 72 hr post dose by stereoscopic microscopy; type: functional; summary of the method: as §1
[37] = system: Heterodera zeae; experiment: Nematicidal activity against Heterodera zeae infective stage larvae assessed as nematode mortality at 2% under dark conditions measured 24 hr post dose by stereoscopic microscopy; type: functional; summary of the method: as §1
[38] = system: Heterodera zeae; experiment: Nematicidal activity against Heterodera zeae infective stage larvae assessed as nematode mortality at 5% under dark conditions measured 24 hr post dose by stereoscopic microscopy; type: functional; summary of the method: as §1
[39] = system: Heterodera zeae; experiment: Nematicidal activity against Heterodera zeae infective stage larvae assessed as nematode mortality at 2% under light conditions measured 24 hr post dose by stereoscopic microscopy; type: functional; summary of the method: as §1
[40] = system: Heterodera zeae; experiment: Nematicidal activity against Heterodera zeae infective stage larvae assessed as nematode mortality at 5% under light conditions measured 24 hr post dose by stereoscopic microscopy; type: functional; summary of the method: as §1

Row | Compound | mortality [3] | mortality [4] | mortality [5] | mortality [6] | mortality [7] | mortality [8] | mortality [9] | Activity [10] | Activity [11] | Activity [12] | Activity [13] | Activity [14] | Activity [15] | Activity [16] | Activity [17] | Activity [18] | Activity [19] | Activity [20] | Activity [21] | mortality [22] | also measured
1 | COc1c(O)cc2oc(-c3ccc(O)c(O)c3)c(O)c(=O)c2c1O [PATULETIN] | 20% | 50% | 70% | 20% | 20% | 20% | 40% | inactive | inactive | inactive | inactive | inactive | inactive | inactive | inactive | inactive | inactive | inactive | inactive | 0% | mortality [1]: 100%; mortality [2]: 20%; mortality [23]: 10%; mortality [24]: 0%; mortality [25]: 0%; mortality [26]: 0%; mortality [27]: 60%; mortality [28]: 60%; mortality [29]: 100%; mortality [30]: 40%; mortality [31]: 0%; mortality [32]: 10%; mortality [33]: 20%; mortality [34]: 20%; mortality [35]: 100%; mortality [36]: 100%
2 | CNC(=O)Oc1cccc2c1OC(C)(C)C2 [CARBOFURAN] | 100% | 100% | 100% | 40% | 80% | 100% | 100% | inactive | inactive | inactive | inactive | inactive | inactive | inactive | inactive | inactive | inactive | inactive | inactive | 100% | mortality [37]: 100%; mortality [38]: 100%; mortality [39]: 100%; mortality [40]: 100%; mortality [23]: 100%; mortality [24]: 60%; mortality [25]: 80%; mortality [26]: 100%
3 | O=c1c(O)c(-c2ccc(O)c(O)c2)oc2cc(O)cc(O)c12 [QUERCETIN] | 50% | 50% | 50% | 40% | 40% | 50% | 50% | inactive | inactive | inactive | inactive | inactive | inactive | inactive | inactive | inactive | inactive | inactive | inactive | 40% | mortality [1]: 80%; mortality [2]: 50%; mortality [23]: 50%; mortality [24]: 40%; mortality [25]: 40%; mortality [26]: 40%; mortality [27]: 70%; mortality [28]: 70%; mortality [29]: 70%; mortality [30]: 50%; mortality [31]: 40%; mortality [32]: 50%; mortality [33]: 70%; mortality [34]: 50%; mortality [35]: 80%; mortality [36]: 70%
4 | COc1c(O[C@@H]2O[C@H](CO)[C@@H](O)[C@H](O)[C@H]2O)cc2oc(-c3ccc(O)c(O)c3)c(O)c(=O)c2c1O [PATULITRIN] | 0% | 0% | 20% | 0% | 0% | 0% | 0% | inactive | inactive | inactive | inactive | inactive | inactive | inactive | inactive | inactive | inactive | inactive | inactive | 0% | mortality [1]: 50%; mortality [2]: 0%; mortality [23]: 10%; mortality [24]: 0%; mortality [25]: 0%; mortality [26]: 0%; mortality [27]: 50%; mortality [28]: 40%; mortality [29]: 50%; mortality [30]: 20%; mortality [31]: 10%; mortality [32]: 20%; mortality [33]: 40%; mortality [34]: 20%; mortality [35]: 10%; mortality [36]: 20%
